Data: PubChem BioAssay AID651654 (Broad Institute, 2012)
Values joined by “and” are separate entries in the source; they are usually repeats but may differ in a detail not shown here. Equal entries are not always repeated. Hit rate of the full screen: of about 360,000 compounds, about 740 (0.21%) were called active.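 Rule for the calls: active = mean lysis activity across replicates of at least 80%, whatever share of replicates individually reach that level; inactive = mean lysis activity below 80%.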 Shown is part of a subset that was picked to be rich in actives. A structure can be active in one record and inactive in another.

Test: fungicidal lysis via adenylate kinase leakage – AK release luminescence, single concentration, primary screen (AID 651654)
Settings: C. neoformans lysis, 4 h, at 15 µM, stronger effect = higher value
Summary of the method: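 Schedule: static 4 h at 37 °C with compound, 1 h detection; system: C. neoformans cells; benchmarks: Clomiphene as positive control; buffer or medium: fresh YPD medium; measure: luminescence rise reflecting yeast cell lysis; measured by: luminescent adenylate kinase detection reagent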
For C[C@H]1CN([C@@H](C)CO)C(=O)CCCn2nncc2CO[C@H]1CN(C)C(=O)Oc1cccc2ccccc12, the lysis activity was 5.65% (inactive) and 82.4% (active) and -0.095% (inactive). In the case of C[C@H]1CN([C@@H](C)CO)C(=O)CCCn2nncc2CO[C@H]1CN(C)C(=O)Oc1ccccc1, the lysis activity is reported as -2.79% (inactive) and -0.658% (inactive) and 0.85% (inactive). For COc1cccc(C(c2nnnn2-c2ccc3c(c2)OCCO3)N2CCC3(CC2)C(=O)NCN3c2ccccc2)c1OC (stereo not given), the lysis activity was -24.5% (inactive). For C[C@H](CO)N1C[C@H](C)[C@H](CN(C)C(=O)Oc2ccc3ccccc3c2)OCc2cnnn2CCCC1=O, the lysis activity was -8.92% (inactive). In the case of O=C(Cc1ccccc1)N1CCCCN2[C@H](C1)[C@H](c1ccc(C#CC3(O)CCCC3)cc1)[C@@H]2CO, the lysis activity is reported as -1.31% (inactive).
